Reference: ChEMBL document CHEMBL4041500, “Attenuation of Mycobacterium species through direct and macrophage mediated pathway by unsymmetrical diaryl urea” (Eur J Med Chem, 2017)
In brackets after ≈: the same amount, converted by molar mass. Activity calls are given as the source filed them. The calls are words filed in the database; no cut-off is given here.

Columns and labels:
[1] = tested on: Mycolicibacterium smegmatis; assay: Antimycobacterial activity against Mycobacterium smegmatis MC2 155 after 48 hrs by serial dilution method; format: functional; conditions: str. MC2 155, 48 h
Outline: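 M. smegmatis grown in Middlebrook 7H9 with 10% albumin–dextrose complex and 0.03% Tween80 at 37 °C. Twofold serial dilutions of compound were combined with mid-log culture diluted to OD570 0.01, giving a final range of […] in 7H9 broth. Incubated in ambient air at 37 °C for 48 h. MIC taken as the lowest concentration preventing visible growth.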

[2] = tested on: Mycobacterium tuberculosis; assay: Antimycobacterial activity against Mycobacterium tuberculosis H37Rv ATCC 27294 after 7 days by microplate alamar blue assay; format: functional; conditions: H37Rv ATCC 27294, 168 h
Outline: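 MABA run in 7H12 medium in 96-well plates for 7 days at 37 °C. Alamar Blue and Tween 80 were then added for a further 24 h. Fluorescence was read at 530/590 nm. MIC was the lowest concentration giving a 90% fluorescence (or luminescence) reduction versus controls. Luciferase reporter strains or intracellular ATP were used for compounds with background fluorescence. Isoniazid and rifampin were run as controls.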

Peritoneal macrophage = assay: Cytotoxicity against Balb/c mouse peritoneal macrophages assessed as reduction in cell viability after 48 hrs by MTT assay; format: cell-based
Outline: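 Murine peritoneal macrophages, 1 × 10^6 cells/well, exposed to compound at 0.1 to 250 µg/ml in RPMI-1640 with 10% FBS for 48h. MTT (5 mg/ml) added for 3 h at 37°C, formazan dissolved in 0.04M HCl in isopropanol for 15 min at room temperature, absorbance read at 570 nm. IC50 (50% loss of viability) taken from a dose–response curve of percentage activity versus log10 concentration.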

HepG2 = assay: Cytotoxicity against human HepG2 cells assessed as reduction in cell viability after 72 hrs by MTT assay; format: cell-based; conditions: hepg2, 72 h
Outline: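 HepG2 cells grown in Eagle's MEM with 10% FBS at 37 °C and 5% CO2. Cells were scraped, resuspended at ~1 × 10^6 cells/mL, plated and left 24 h, then exposed to compound at 400 to 0.2 µg/mL for 72 h. Viability read by MTT assay. IC50 (50% loss of viability) taken from a dose–response curve versus log10 concentration.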

[3] = tested on: Mycolicibacterium smegmatis; assay: Inhibition of fattyacid biosynthesis in Mycobacterium smegmatis MC2 155 assessed as reduction in [1-14C]acetate incorporation at 5 times antibacterial MIC preincubated for 90 mins followed by [1-14C]acetate addition measured after 1 hr by liquid scintillation counting based TLC method; format: functional; conditions: str. MC2 155
[4] = tested on: Mycolicibacterium smegmatis; assay: Inhibition of epoxy-mycolic acid biosynthesis in Mycobacterium smegmatis MC2 155 assessed as reduction in [1-14C]acetate incorporation at 5 times antibacterial MIC preincubated for 90 mins followed by [1-14C]acetate addition measured after 1 hr by liquid scintillation counting based TLC method; format: functional; conditions: str. MC2 155
[5] = tested on: Mycolicibacterium smegmatis; assay: Inhibition of alpha'-mycolic acid biosynthesis in Mycobacterium smegmatis MC2 155 assessed as reduction in [1-14C]acetate incorporation at 5 times antibacterial MIC preincubated for 90 mins followed by [1-14C]acetate addition measured after 1 hr by liquid scintillation counting based TLC method; format: functional; conditions: str. MC2 155
[6] = tested on: Mycolicibacterium smegmatis; assay: Inhibition of alpha-mycolic acid biosynthesis in Mycobacterium smegmatis MC2 155 assessed as reduction in [1-14C]acetate incorporation at 5 times antibacterial MIC preincubated for 90 mins followed by [1-14C]acetate addition measured after 1 hr by liquid scintillation counting based TLC method; format: functional; conditions: str. MC2 155
[7] = tested on: Mycobacterium tuberculosis; assay: Antimycobacterial activity against Mycobacterium tuberculosis MC2 6030 after 2 to 3 weeks by agar plate method; format: functional
Outline: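 Strain mc²6030 is a pantothenate auxotroph lacking RD1, grown at 37 °C in Sauton's medium plus 20 μg/ml pantothenic acid. Serial 10-fold dilutions of actively growing culture were plated on 7H10/OADC agar with 20 μg/ml pantothenic acid and increasing compound concentrations, from 10 mg/ml DMSO stocks. Plates were held 2–3 weeks at 37 °C. MIC was the concentration inhibiting 99% of growth; isoniazid served as control.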

[8] = tested on: Mycolicibacterium smegmatis; assay: Antimycobacterial activity against Mycobacterium smegmatis MC2 155 infected in Balb/c mouse peritoneal macrophages assessed as downregulation of IL-10 mRNA expression at 5 ug/ml after 6 hrs RT-PCR method; format: functional; conditions: str. MC2 155
Outline: (§1)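 BALB/c peritoneal macrophages were cultured 48 h in RPMI-1640 with 10% FBS. Cells at 2 × 10⁶/ml were infected with mid-log, PBS-washed mc²155 at a macrophage:bacteria ratio of 1:10 for 6 h, then washed three times. Compound was added at 5 µg/mL for another 6 h. Total RNA was taken up in Trizol, 1 µg was used for cDNA, and PCR ran 40 cycles (94 °C 45 s, 60 °C 1 min, 72 °C 1 min).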

[9] = tested on: Mycolicibacterium smegmatis; assay: Antimycobacterial activity against Mycobacterium smegmatis MC2 155 infected in Balb/c mouse peritoneal macrophages assessed as increase in iNOS2 mRNA expression at 5 ug/ml after 6 hrs RT-PCR method; format: functional; conditions: str. MC2 155; outline: as §1
[10] = tested on: Mycolicibacterium smegmatis; assay: Antimycobacterial activity against Mycobacterium smegmatis MC2 155 infected in Balb/c mouse peritoneal macrophages assessed as upregulation of IL-12 mRNA expression at 5 ug/ml after 6 hrs RT-PCR method; format: functional; conditions: str. MC2 155; outline: as §1
[11] = tested on: Mycolicibacterium smegmatis; assay: Antimycobacterial activity against Mycobacterium smegmatis MC2 155 infected in Balb/c mouse peritoneal macrophages assessed as upregulation of IFN-gamma mRNA expression at 5 ug/ml after 6 hrs RT-PCR method; format: functional; conditions: str. MC2 155; outline: as §1
[12] = tested on: Mycobacterium tuberculosis; assay: Antimycobacterial activity against Mycobacterium tuberculosis H37Rv ATCC 27294 at 50 ug/ml after 7 days by microplate alamar blue assay relative to control; format: functional; conditions: H37Rv ATCC 27294, 168 h

## CCCCOc1ccc(NC(=O)Nc2ccccc2C)cc1
[1]
  MIC: 100 µg/mL (≈ 335 µM)
[2]
  MIC90: 7 µg/mL (≈ 23.5 µM)
Peritoneal macrophage
  Activity: 125.7 µg/mL
HepG2
  Activity: 130.5 µg/mL
[3]
  inhibition: inactive
[4]
  inhibition: Active
[5]
  inhibition: inactive
[6]
  inhibition: inactive
[7]
  MIC99: 100 µg/mL (≈ 335 µM)

## CC(C)=CCOc1cccc(NC(=O)Nc2ccccc2C)c1
[8]
  Activity: Active
[1]
  MIC: 12.5 µg/mL (≈ 40.3 µM)
[2]
  MIC90: 5.2 µg/mL (≈ 16.8 µM)
[9]
  Activity: Active
Peritoneal macrophage
  Activity: 140.5 µg/mL
[10]
  Activity: Active
HepG2
  Activity: 163.4 µg/mL
[3]
  inhibition: inactive
[4]
  inhibition: Active
[5]
  inhibition: inactive
[6]
  inhibition: inactive
[7]
  MIC99: 1 µg/mL (≈ 3.22 µM)
[11]
  Activity: Active

## CC(C)=CCOc1ccc(NC(=O)Nc2ccccc2)cc1
[1]
  MIC: 25 µg/mL (≈ 84.4 µM)
[2]
  MIC90: 43.1 µg/mL (≈ 145 µM)
Peritoneal macrophage
  Activity: 109.5 µg/mL
HepG2
  Activity: 124.7 µg/mL
[3]
  inhibition: inactive
[4]
  inhibition: inactive
[5]
  inhibition: inactive
[6]
  inhibition: inactive
[7]
  MIC99: 30 µg/mL (≈ 101 µM)

## CC(C)=CCOc1cccc(NC(=O)Nc2cccc(C#N)c2)c1
[8]
  Activity: Active
[1]
  MIC: 25 µg/mL (≈ 77.8 µM)
[2]
  MIC90: 9.2 µg/mL (≈ 28.6 µM)
[9]
  Activity: Active
Peritoneal macrophage
  Activity: 159.4 µg/mL
[10]
  Activity: Active
HepG2
  Activity: 172.6 µg/mL
[3]
  inhibition: inactive
[4]
  inhibition: Active
[5]
  inhibition: inactive
[6]
  inhibition: inactive
[11]
  Activity: Active

## CC(C)=CCOc1cccc(NC(=O)Nc2cccc(C(=O)O)c2)c1
[1]
  MIC: 12.5 µg/mL (≈ 36.7 µM)
[2]
  MIC90: 16.5 µg/mL (≈ 48.5 µM)
Peritoneal macrophage
  Activity: 120.4 µg/mL
HepG2
  Activity: 132.6 µg/mL
[3]
  inhibition: inactive
[4]
  inhibition: Active
[5]
  inhibition: inactive
[6]
  inhibition: inactive

## CC(C)=CCOc1cccc(NC(=O)Nc2cccc(C(F)(F)F)c2)c1
[1]
  MIC: 3.12 µg/mL (≈ 8.56 µM)
[2]
  MIC90: 40.2 µg/mL (≈ 110 µM)
Peritoneal macrophage
  Activity: 116.7 µg/mL
HepG2
  Activity: 135.6 µg/mL
[3]
  inhibition: inactive
[4]
  inhibition: Active

## CC(C)=CCOc1ccc(NC(=O)Nc2cccc(C#N)c2)cc1
[12]
  inhibition at 50 µg/mL: 82%
[1]
  MIC: 50 µg/mL (≈ 156 µM)
[2]
  MIC90: > 500 µg/mL
Peritoneal macrophage
  Activity: 169.1 µg/mL
HepG2
  Activity: 186.4 µg/mL
[7]
  MIC99: 5 µg/mL (≈ 15.6 µM)

## C=CCOc1cccc(NC(=O)Nc2cccc([N+](=O)[O-])c2)c1
[12]
  inhibition at 50 µg/mL: 76%
[1]
  MIC: 50 µg/mL (≈ 160 µM)
[2]
  MIC90: > 50 µg/mL
Peritoneal macrophage
  Activity: 78.4 µg/mL
HepG2
  Activity: 105.6 µg/mL
[7]
  MIC99: 5 µg/mL (≈ 16 µM)

## CCCCOc1cccc(NC(=O)Nc2ccccc2)c1
[12]
  inhibition at 50 µg/mL: 57%
[1]
  MIC: > 200 µg/mL
[2]
  MIC90: > 50 µg/mL
Peritoneal macrophage
  Activity: 121.7 µg/mL
HepG2
  Activity: 124.1 µg/mL
[7]
  MIC99: 50 to 100 µg/mL (≈ 176 to 352 µM)

## CC(C)=CCOc1cccc(NC(=O)Nc2ccccc2)c1
[12]
  inhibition at 50 µg/mL: 79%
[1]
  MIC: > 200 µg/mL
[2]
  MIC90: > 50 µg/mL
Peritoneal macrophage
  Activity: 141.8 µg/mL
HepG2
  Activity: 168.2 µg/mL
[7]
  MIC99: 30 µg/mL (≈ 101 µM)

## C=CCOc1ccc(NC(=O)Nc2cccc(C#N)c2)cc1
[12]
  inhibition at 50 µg/mL: 66%
[1]
  MIC: > 200 µg/mL
[2]
  MIC90: > 50 µg/mL
Peritoneal macrophage
  Activity: 96.7 µg/mL
HepG2
  Activity: 103.5 µg/mL
[7]
  MIC99: > 100 µg/mL

## CCCCOc1ccc(NC(=O)Nc2cccc(C#N)c2)cc1
[12]
  inhibition at 50 µg/mL: 22%
[1]
  MIC: > 200 µg/mL
[2]
  MIC90: > 50 µg/mL
Peritoneal macrophage
  Activity: 180.9 µg/mL
HepG2
  Activity: 206.7 µg/mL
[7]
  MIC99: > 100 µg/mL

## CC(C)=CCOc1cccc(NC(=O)Nc2cccc([N+](=O)[O-])c2)c1
[8]
  Activity: Active
[1]
  MIC: 3.21 µg/mL (≈ 9.4 µM)
[2]
  MIC90: 6 µg/mL (≈ 17.6 µM)
[9]
  Activity: Active
Peritoneal macrophage
  Activity: 94.1 µg/mL
[10]
  Activity: inactive
HepG2
  Activity: 113.7 µg/mL
[3]
  inhibition: inactive
[4]
  inhibition: Active
[5]
  inhibition: inactive
[6]
  inhibition: inactive
[7]
  MIC99: 2 µg/mL (≈ 5.86 µM)
[11]
  Activity: inactive

## CC(C)=CCOc1cccc(NC(=O)Nc2cccc(F)c2)c1
[12]
  inhibition at 50 µg/mL: 89%
[1]
  MIC: 25 µg/mL (≈ 79.5 µM)
[2]
  MIC90: > 50 µg/mL
Peritoneal macrophage
  Activity: 83.7 µg/mL
HepG2
  Activity: 94 µg/mL
[3]
  inhibition: inactive
[4]
  inhibition: Active
